This note sets out measurements from ChEMBL document CHEMBL1955779, “Favourable involvement of α2A-adrenoreceptor antagonism in the I₂-imidazoline binding sites-mediated morphine analgesia enhancement” (Bioorg Med Chem, 2012).

The target of assay [1] is T1, Alpha-2A adrenergic receptor (Homo sapiens, UniProt P08913).
T1 sequence (P08913 whole entry): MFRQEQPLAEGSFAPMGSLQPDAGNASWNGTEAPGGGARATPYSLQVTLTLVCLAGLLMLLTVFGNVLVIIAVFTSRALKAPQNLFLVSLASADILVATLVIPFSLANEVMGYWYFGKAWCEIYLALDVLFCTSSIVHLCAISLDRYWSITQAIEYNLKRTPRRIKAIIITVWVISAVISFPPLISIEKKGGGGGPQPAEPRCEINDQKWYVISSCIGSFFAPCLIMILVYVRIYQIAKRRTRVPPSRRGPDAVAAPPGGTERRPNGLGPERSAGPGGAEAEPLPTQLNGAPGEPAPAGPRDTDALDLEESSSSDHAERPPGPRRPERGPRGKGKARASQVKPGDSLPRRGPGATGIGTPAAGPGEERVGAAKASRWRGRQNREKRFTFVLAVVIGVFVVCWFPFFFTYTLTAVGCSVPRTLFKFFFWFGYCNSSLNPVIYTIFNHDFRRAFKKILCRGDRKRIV
Description: Displacement of [3H]RX821002 from human alpha2A adrenergic receptor expressed in CHO cells after 30 mins by scintillation counting. Type of assay: cell-based.

The nature of assay [2]: Displacement of [3H]2-BFI from Sprague-Dawley rat I2 imidazoline binding site by liquid scintillation counting.
The target of assay [3] is T2, Alpha-2A adrenergic receptor (Homo sapiens) (UniProt P08913).
T2 sequence (whole entry): T1 sequence (P08913 whole entry)
The assay is described as follows: Antagonist activity at human alpha2A adrenergic receptor expressed in CHO cells assessed as inhibition of clonidine-induced extracellular acidification after 30 mins by cytosensor microphysiometry. The class given is functional, cell-based. A digest of the protocol:
(§1)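 pKb from cytosensor microphysiometry on CHO cells each expressing one human α2 subtype (α2A, α2B or α2C). Antagonist shift of the clonidine agonist concentration-effect curve was measured. Means ± SEM of three to six separate experiments.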

The target of assay [4] is T3, Alpha-2B adrenergic receptor (Homo sapiens, UniProt P18089).
T3 sequence (P18089 whole entry): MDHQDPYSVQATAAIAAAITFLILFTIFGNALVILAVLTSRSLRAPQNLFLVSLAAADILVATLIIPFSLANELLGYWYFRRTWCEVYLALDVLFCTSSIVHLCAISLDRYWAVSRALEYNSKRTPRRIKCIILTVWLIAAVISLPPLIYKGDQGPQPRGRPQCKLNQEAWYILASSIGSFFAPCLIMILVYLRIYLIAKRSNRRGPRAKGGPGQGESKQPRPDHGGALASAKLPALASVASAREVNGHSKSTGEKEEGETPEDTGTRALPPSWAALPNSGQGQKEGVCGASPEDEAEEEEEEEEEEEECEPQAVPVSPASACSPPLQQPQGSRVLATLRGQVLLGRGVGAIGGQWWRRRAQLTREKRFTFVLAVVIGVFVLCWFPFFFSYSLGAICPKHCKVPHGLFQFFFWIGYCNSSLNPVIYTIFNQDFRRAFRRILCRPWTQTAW
The assay is described as follows: Displacement of [3H]RX821002 from human alpha2B adrenergic receptor expressed in CHO cells after 30 mins by scintillation counting. Type of assay: cell-based.

Assay [5] concerns the target T4, Alpha-2C adrenergic receptor (Homo sapiens, UniProt P18825).
T4 sequence (P18825 whole entry): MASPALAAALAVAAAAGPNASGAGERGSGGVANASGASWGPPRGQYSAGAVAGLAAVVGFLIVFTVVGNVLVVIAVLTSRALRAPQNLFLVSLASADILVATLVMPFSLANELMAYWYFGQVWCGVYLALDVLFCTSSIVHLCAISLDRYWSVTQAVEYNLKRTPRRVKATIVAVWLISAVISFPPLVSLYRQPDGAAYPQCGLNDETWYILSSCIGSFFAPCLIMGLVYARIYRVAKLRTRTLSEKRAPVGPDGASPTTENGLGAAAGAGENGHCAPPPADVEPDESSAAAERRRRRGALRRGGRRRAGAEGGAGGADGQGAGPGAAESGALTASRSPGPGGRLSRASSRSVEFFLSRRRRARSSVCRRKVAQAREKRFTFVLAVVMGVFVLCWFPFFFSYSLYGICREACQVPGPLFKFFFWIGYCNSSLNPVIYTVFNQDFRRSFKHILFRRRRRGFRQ
The assay is described as follows: Displacement of [3H]RX821002 from human Alpha-2C adrenergic receptor expressed in CHO cells after 30 mins by scintillation counting. Type of assay: cell-based.

The target in assay [6] is T5, Alpha-2B adrenergic receptor (Homo sapiens) (UniProt P18089).
T5 sequence (whole entry): T3 sequence (P18089 whole entry)
Description: Antagonist activity at human alpha2B adrenergic receptor expressed in CHO cells assessed as inhibition of clonidine-induced extracellular acidification after 30 mins by cytosensor microphysiometry. Type of assay: functional, cell-based. A digest of the protocol:
as §1

The target in assay [7] is T6, Alpha-2C adrenergic receptor (Homo sapiens) (UniProt P18825).
T6 sequence (whole entry): T4 sequence (P18825 whole entry)
Description: Antagonist activity at human Alpha-2C adrenergic receptor expressed in CHO cells assessed as inhibition of clonidine-induced extracellular acidification after 30 mins by cytosensor microphysiometry. The class given is functional, cell-based. The procedure, abridged: as §1

In assay [8] the test system is Mus musculus. Description: Analgesic activity in CD1 mouse assessed as latency in radiant heat-induced tail flick at 5 mg/kg, sc after 30 mins. Type of assay: functional, organism-based. The arrangement: dose 5 mg/kg. The procedure, abridged: (§2)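 Male CD-1 mice, 25–35 g. Radiant heat tail-flick: I.R. source aimed at lower third of tail; basal latency (2-3 s) is the mean of two trials 30 min apart. Test agent 1 or 2 mg/kg ip, or distilled water vehicle, given 15 min before morphine 5.0 mg/kg sc or saline. Readings at 30, 60, 90, 120 and 240 min after morphine, as %MPE; 8–10 mice, means ± SEM.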

Assay [9] has as its system Mus musculus. Description: Potentiation of morphine-induced analgesic activity in CD1 mouse assessed as latency in radiant heat-induced tail flick at 1.250 mg/kg, ip administered 15 mins prior to morphine measured up to 120 mins. The class given is functional, organism-based. The arrangement: dose 1.25 mg/kg. A digest of the protocol: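 Male CD-1 mice (25–35 g) were given ip pretreatment in distilled-water vehicle 15 min before morphine 5.0 mg/kg sc or saline. Radiant-heat IR tail-flick was applied to the lower third of the tail. Basal latency (2–3 s) was the mean of two trials 30 min apart. Readings at 30, 60, 90, 120 and 240 min post-morphine were expressed as %MPE. Means ± SEM, 8–10 mice.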

Assay [10] has as its system Mus musculus. Description: Potentiation of morphine-induced analgesic activity in CD1 mouse assessed as latency in radiant heat-induced tail flick at 1 mg/kg, ip administered 15 mins prior to morphine measured up to 120 mins. Type of assay: functional, organism-based. The arrangement: dose 1 mg/kg. A digest of the protocol: as §2
The target in assay [11] is T7, Alpha-1A adrenergic receptor (Homo sapiens, UniProt P35348).
T7 sequence (P35348 whole entry): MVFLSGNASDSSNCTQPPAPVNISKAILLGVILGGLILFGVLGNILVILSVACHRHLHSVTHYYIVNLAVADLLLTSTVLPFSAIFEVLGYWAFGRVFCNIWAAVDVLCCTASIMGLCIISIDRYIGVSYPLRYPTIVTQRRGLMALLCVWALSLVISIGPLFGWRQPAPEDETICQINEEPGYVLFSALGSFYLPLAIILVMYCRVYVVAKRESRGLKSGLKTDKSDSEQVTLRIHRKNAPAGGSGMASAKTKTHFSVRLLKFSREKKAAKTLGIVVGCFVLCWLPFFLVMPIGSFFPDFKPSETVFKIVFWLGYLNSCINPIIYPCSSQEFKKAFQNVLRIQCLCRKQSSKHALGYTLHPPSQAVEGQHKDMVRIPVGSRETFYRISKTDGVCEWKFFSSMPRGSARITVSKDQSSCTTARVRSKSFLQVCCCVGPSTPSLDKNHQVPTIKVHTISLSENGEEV
Description: Binding affinity to alpha1A adrenergic receptor.

Assay [12] concerns Mus musculus. The assay is described as follows: Antinociceptive activity in CD1 mouse assessed as latency in radiant heat-induced tail flick at 1 mg/kg, ip from 30 to 240 mins. Type of assay: functional, organism-based. Details: dose 1 mg/kg. The procedure, abridged:
as §2

In assay [13] the test system is Mus musculus. Description: Potentiation of morphine-induced analgesic activity in ip dosed CD1 mouse assessed as latency in radiant heat-induced tail flick administered 15 mins prior to morphine in the presence of 2 mg/kg, ip of idazoxan. The conditions noted are these: route intraperitoneal. The class given is functional. A digest of the protocol: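 CD-1 mice, radiant heat tail-flick. […] Test agent given 15 min before morphine 5.0 mg/kg sc. Latency read after morphine.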

Assay [14] relates to Mus musculus. The assay is described as follows: Antinociceptive activity in CD1 mouse assessed as latency in radiant heat-induced tail flick at 2 mg/kg, ip from 30 to 240 mins. Type of assay: functional, organism-based. Details: dose 2 mg/kg. The procedure, abridged: as §2
Assay [15] concerns Mus musculus. The assay is described as follows: Potentiation of morphine-induced analgesic activity in CD1 mouse assessed as latency in radiant heat-induced tail flick at 2 mg/kg, ip administered 15 mins prior to morphine measured up to 120 mins. Type of assay: functional, organism-based. Details: dose 2 mg/kg. The procedure, abridged:
as §2

Assay [16] addresses T8, 5-hydroxytryptamine receptor 1A (Homo sapiens, UniProt P08908).
T8 sequence (P08908 whole entry): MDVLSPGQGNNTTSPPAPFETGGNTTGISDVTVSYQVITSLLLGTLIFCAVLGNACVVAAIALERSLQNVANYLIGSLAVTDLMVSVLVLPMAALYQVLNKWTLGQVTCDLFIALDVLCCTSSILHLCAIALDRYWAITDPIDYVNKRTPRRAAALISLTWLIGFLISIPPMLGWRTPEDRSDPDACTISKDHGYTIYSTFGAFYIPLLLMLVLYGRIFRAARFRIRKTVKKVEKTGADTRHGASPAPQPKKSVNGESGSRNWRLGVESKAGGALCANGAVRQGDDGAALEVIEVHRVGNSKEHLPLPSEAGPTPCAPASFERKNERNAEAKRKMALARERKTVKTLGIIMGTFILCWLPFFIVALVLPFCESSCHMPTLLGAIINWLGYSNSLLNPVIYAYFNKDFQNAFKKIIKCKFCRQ
The assay is described as follows: Binding affinity to 5HT1A receptor.

A short description of assay [17]: Binding affinity to I2 imidazoline binding site.
Assay [18] can be described thus: Selectivity ratio of I2 imidazoline binding site to alpha2 adrenergic receptor.

Activity calls are given as the source filed them. The rule behind the calls is not given here.

On to `c1ccc([C@H]2CO[C@H](C3=NCCN3)CO2)cc1`, for which the results for the Ki in assay [1], in assay [4] and in assay [5] were 7.94 µM, > 10 µM and > 10 µM, respectively. The molecule also had a pKi in assay [2] of 5.48. The negative-log Kb (pKb) in assay [3], in assay [6] and in assay [7] was < 5 throughout.
With `c1ccc([C@@H]2CO[C@@H](C3=NCCN3)CO2)cc1`, the inhibitory constant (Ki) in [1] is 0.398 µM; in assay [4], > 10 µM; in assay [5] it was > 10 µM. The molecule further displayed a pKi in [2] of 6.52. The pKb is 6.4 in assay [3], < 5 in assay [6] and < 5 in [7].
Turning to `c1ccc(C2(c3ccccc3)COC(C3=NCCN3)CO2)cc1` (configuration not stated), the Ki in [1] was > 10 µM; in assay [4] it was 2.82 µM; in assay [5], 7.41 µM. For the same molecule, the pKb in assay [3], in assay [6] and in [7] was < 5 in each case.
`c1ccc(C2(c3ccccc3)COCC(C3=NCCN3)O2)cc1` (configuration not stated): the Ki in [1] is 3.8 µM; in [4] it was 4.47 µM; in assay [5], 6.17 µM. Further, the values for the negative logarithm of the Kb (pKb) in assay [3], in assay [6] and in assay [7] were 5.37, < 5 and < 5, respectively.
Turning to `CN1CC[C@]23c4c5ccc(O)c4O[C@H]2[C@@H](O)C=C[C@H]3[C@H]1C5`, in [8], the result was Active.
For the molecule `COC(=O)[C@@H]1[C@H]2C[C@H]3c4[nH]c5ccccc5c4CCN3C[C@@H]2CC[C@@H]1O`, the result in assay [9] was inactive.
For the molecule `c1ccc(C2COC(C3=NCCN3)CO2)cc1` (racemic), the outcome in assay [10] and in [15] was Active. The inhibitory constant (Ki) in [11] is > 10 µM; in assay [1], 0.501 µM; in [4], > 10 µM; in assay [5], > 10 µM; in [16], > 10 µM. The result in assay [12] and in [14] was inactive. The Activity in [13] is listed as -24%. For the same molecule, the pKi in [2] came out at 6.35. Further, the results for the pKb in assay [3], in [6] and in assay [7] were 6.4, < 5 and < 5, respectively.
As for `c1ccc([C@@H]2CO[C@H](C3=NCCN3)CO2)cc1` (relative stereo), the Ki in assay [1], in assay [4] and in assay [5] was > 10 µM in each case. Moreover, the negative-log Kb (pKb) in assay [3] is < 5; in assay [6], 5.5; in assay [7], < 5.
As for `c1ccc([C@H]2COC[C@@H](C3=NCCN3)O2)cc1` (relative stereo), the Ki in [1] was 5.37 µM; in assay [4], > 10 µM; in assay [5], > 10 µM. Besides, the negative logarithm of the Kb (pKb) in assay [3] is < 5; in assay [6], 5.18; in [7], < 5.
Consider `c1ccc([C@@H]2COC[C@@H](C3=NCCN3)O2)cc1` (relative stereo), for which the inhibitory constant (Ki) is 6.31 µM in [1], > 10 µM in assay [4] and > 10 µM in [5]. Further, the negative-log Kb (pKb) in [3], in assay [6] and in assay [7] was < 5 throughout.
Consider `c1ccc2c(c1)OCC(C1=NCCN1)O2` (configuration not stated) [IDAZOXAN], for which the pKb in [3] was 7.73; in assay [6], 7.16; in assay [7] it was 7.92. Also, the pKi in assay [17] is 8.37. Besides, in assay [15], the outcome was inactive.
Regarding `c1ccc(CCC2=NCCN2)cc1` [PHENYZOLINE], the Selectivity ratio in [18] came out at 794. The molecule also came in with a pKi in assay [17] of 8.6.
